pEC50: −log10 of the molar value.
What was measured:
H5N1 subtype [1] = assay: Antiviral activity against Influenza A virus Gull/PA/4175/83/H5N1 infected MDCK cells after 42 to 46 hrs by neutral red dye uptake assay; type: functional, organism-based, Influenza A virus (A/gull/Pennsylvania/4175/83(H5N1)); details: Influenza A virus, MDCK
Influenza A virus [2] = assay: Antiviral activity against Influenza A virus California/07/2009 /H1N1 infected MDCK cells after 42 to 46 hrs by neutral red dye uptake assay; type: functional, organism-based, A/California/07/2009(H1N1); details: Influenza A virus, A/California/07/2009(H1N1), MDCK
[3] = Selectivity ratio of IC50 for MDCK cells to EC50 for Influenza A virus California/07/2009 /H1N1 by neutral red dye uptake assay; type: ADME, cell-based; details: dog, MDCK cells; read-out: Ratio IC50/EC50
How it was run: (§1)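 Neutral red uptake in MDCK cells: IC50 (50% inhibition of uninfected cells) divided by EC50 (50% inhibition of virus effect), both from replicate serial-dilution assays.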

Influenza A virus [4] = assay: Antiviral activity against Influenza A virus Wisconsin/67/2005/H3N2 infected MDCK cells after 3 days by virus yield reduction assay; type: functional, Influenza A virus (A/Wisconsin/67/2005(H3N2)); details: Influenza A virus, MDCK, 72 h
How it was run: (§2)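 Yield reduction assay: MDCK cells got serial compound dilutions and ≤300 CCID50 virus, in triplicate. Progeny virus was titrated. EC90 is the concentration reducing the infectious titer by 90%, as the mean of triplicates.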

[5] = Selectivity ratio of IC50 for MDCK cells to EC90 for Influenza A virus Wisconsin/67/2005/H3N2 by virus yield reduction assay; type: ADME, cell-based; details: dog, MDCK cells
How it was run: (§3)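 IC50 (50% inhibition of uninfected MDCK cells) divided by EC90 (concentration reducing the infectious virus titer by 90% in the yield reduction assay).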

[6] = Selectivity ratio of IC50 for MDCK cells to EC90 for Influenza A virus Duck/MN/1525/81/H5N1 by virus yield reduction assay; type: ADME, cell-based; details: dog, MDCK cells; how it was run: as §3
[7] = Selectivity ratio of IC50 for MDCK cells to EC50 for Influenza A virus Vietnam/1203/ 2004H/H5N1 by neutral red dye uptake assay; type: ADME, cell-based; details: dog, MDCK cells; read-out: Ratio IC50/EC50; how it was run: as §1
Influenza B virus = assay: Antiviral activity against Influenza B virus Malaysia/2506/2004 infected MDCK cells assessed as inhibition of virus-induced cytopathic effect after 3 days; type: functional, organism-based, B/Malaysia/2506/2004; details: Influenza B virus, B/Malaysia/2506/2004, MDCK, 72 h
How it was run: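 Triplicate MDCK (ATCC CCL-34) wells got serial dilutions of compound. They were then inoculated with ≤300 CCID50, enough for ~100% CPE in control wells within 3 days, using the same inoculum for all replicates. CPE was scored visually. EC50 is the concentration reducing CPE by 50%, as the mean of triplicates.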

H5N1 subtype [8] = assay: Antiviral activity against Influenza A virus Duck/MN/1525/81/H5N1 infected MDCK cells after 42 to 46 hrs by neutral red dye uptake assay; type: functional, organism-based, Influenza A virus (A/duck/Minnesota/1525/1981(H5N1))
[9] = Selectivity ratio of IC50 for MDCK cells to EC90 for Influenza A virus California/07/2009 /H1N1 by virus yield reduction assay; type: ADME, cell-based; details: dog, MDCK cells; how it was run: as §3
Influenza A virus [10] = assay: Antiviral activity against Influenza A virus Vietnam/1203/ 2004H/H5N1 infected MDCK cells assessed as inhibition of virus-induced cytopathic effect after 3 days; type: functional, organism-based, A/Viet Nam/1203/2004(H5N1)
[11] = Selectivity ratio of IC50 for MDCK cells to EC50 for inhibition of virus-induced cytopathic effect of Influenza A virus Vietnam/1203/ 2004H/H5N1; type: cell-based; details: dog, MDCK cells; read-out: Ratio IC50/EC50
How it was run: (§4)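 IC50 (50% inhibition of uninfected MDCK cells) divided by EC50 (concentration reducing virus-induced CPE by 50%, scored visually), both from replicate serial-dilution assays.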

[12] = system: Influenza A virus (A/Puerto Rico/8/1934(H1N1)); assay: Antiviral activity against Influenza A virus Solomon Islands/03/2006/H1N1 infected MDCK cells after 42 to 46 hrs by neutral red dye uptake assay; type: functional, organism-based, Influenza A virus (A/Solomon Islands/3/2006(H1N1))
How it was run: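 Triplicate MDCK wells got serial compound dilutions, then ≤300 CCID50 of virus, with the same inoculum for all replicates. Antiviral effect was read by neutral red dye uptake. EC50 is the concentration giving 50% inhibition of the virus effect, as the mean of triplicates.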

[13] = system: Influenza A virus (A/Puerto Rico/8/1934(H1N1)); assay: Antiviral activity against Influenza A virus Solomon Islands/03/2006/H1N1 infected MDCK cells after 3 days by virus yield reduction assay; type: functional, Influenza A virus (A/Solomon Islands/3/2006(H1N1)); details: Influenza A virus, MDCK, 72 h; how it was run: as §2
Influenza A virus [14] = assay: Antiviral activity against Influenza A virus Vietnam/1203/ 2004H/H5N1 infected MDCK cells after 3 days by virus yield reduction assay; type: functional, A/Viet Nam/1203/2004(H5N1)
[15] = Selectivity ratio of IC50 for MDCK cells to EC50 for Influenza A virus Gull/PA/4175/83/H5N1 by neutral red dye uptake assay; type: ADME, cell-based; details: dog, MDCK cells; read-out: Ratio IC50/EC50; how it was run: as §1
[16] = Selectivity ratio of IC50 for MDCK cells to EC50 for inhibition of virus-induced cytopathic effect of Influenza A virus Wisconsin/67/2005/H3N2; type: cell-based; details: dog, MDCK cells; read-out: Ratio IC50/EC50; how it was run: as §4
[17] = Selectivity ratio of IC50 for MDCK cells to EC50 for Influenza B virus Malaysia/2506/2004 by neutral red dye uptake assay; type: ADME, cell-based; details: dog, MDCK cells; read-out: Ratio IC50/EC50; how it was run: as §1
[18] = Influenza A virus, A/Viet Nam/1203/2004(H5N1), MDCK

| Compound | pEC50 (H5N1 subtype [1]) | pEC50 (Influenza A virus [2]) | selectivity ratio [3] | EC90 (Influenza A virus [4]) | selectivity ratio [5] | selectivity ratio [6] | selectivity ratio [7] | pEC50 (Influenza B virus) | selectivity ratio [9] | pEC50 (Influenza A virus [10]; [18]) | selectivity ratio [11] | EC90 [13] | selectivity ratio [15] | selectivity ratio [16] | selectivity ratio [17] | pEC50 (H5N1 subtype [8]; Influenza A virus, MDCK) | pEC50 ([12]; Influenza A virus, MDCK) | EC90 (Influenza A virus [14]; [18]) | also measured |
| --- | --- | --- | --- | --- | --- | --- | --- | --- | --- | --- | --- | --- | --- | --- | --- | --- | --- | --- | --- |
| Nc1ccn([C@@H]2C[C@H](CO)[C@@H](O)[C@H]2O)c(=O)n1 | 6.00 | 5.80 | > 259 | 2.5 µM | > 166 | > 39 | > 276 | 6.22 | > 109 | 6.10 | > 518 | 1.3 µM | > 414 | > 259 | > 518 |  |  |  | pEC50 (H5N1 subtype [8]; mdck): 5.70; pEC50 ([12]; mdck): 6.22; EC90 (Influenza A virus [14]): 5.7 µM |
| Nc1ccn([C@H]2C[C@@H](CO)[C@H](O)[C@@H]2O)c(=O)n1 | < 4.39 | < 3.38 | 1 | > 41 µM | < 10 | 1 | < 10 | < 4.39 | 1 | < 4.39 | < 10 | > 41 µM | < 10 | < 10 | < 10 | < 3.38 | < 4.39 | > 41 µM |  |
| NC(=O)c1ncn([C@@H]2O[C@H](CO)[C@@H](O)[C@H]2O)n1 [RIBAVIRIN] | 4.56 | 4.71 | > 68 | 21.7 µM | > 60 | > 30 | > 94 | 4.99 | > 101 |  | > 156 | 27 µM | > 48 | > 80 | > 67 | 4.49 | 4.60 | 11.6 µM | pEC50 (Influenza A virus [10]; mdck): 5.08 |
